Data reported in PMC4229637 (British Journal of Cancer, 2014).
Read-outs that look alike come from different tables or passages of the source.

Experiments:
[1] = MK-0752 plasma concentration; format: in vivo, human
How it was run: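 Test compound was given orally at 1800 mg once weekly with IV anti-IGF-1R antibody once weekly, in 28-day cycles. Pre-dose plasma was taken weekly during cycle 1 and on day 1 of subsequent cycles. Plasma levels were quantified by validated HPLC-MS/MS.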

patients = conditions: cited from earlier work; for main toxicities: single agent phase I
[2] = MK-2206 plasma concentration; format: in vivo, human; conditions: for Plasma MK-2206, Median / Plasma MK-2206, Range: cycle 1 day 8
[3] = ref Biondo et al, 2011, Yap et al; cited from earlier work
AKT1 = conditions: read-out: IC50 AKT1; ref Yap et al, 2011; cited from earlier work
AKT2 = conditions: read-out: IC50 AKT2; ref Yap et al, 2011; cited from earlier work
AKT3 = conditions: read-out: IC50 AKT3; ref Yap et al, 2011; cited from earlier work
[4] = Ridaforolimus concentration in whole blood; format: in vivo, human; conditions: cycle 1 day 8; Dalotuzumab (10 mg kg^–1 QW)+ridaforolimus (20 mg QD × 5); N=4; some samples up to 2.5 h post dose
[5] = Dalotuzumab concentration in serum; format: in vivo, human; conditions: for Serum dalotuzumab, Median / Serum dalotuzumab, Range: cycle 1 day 8
[6] = cycle 1 day 8, Dalotuzumab (7.5 mg kg^–1 QW)+MK-0752 (1800 mg QW), N=3
[7] = Dalotuzumab (10 mg kg^–1 QW)+MK-2206 (90 mg QW), N=3
[8] = Dalotuzumab (10 mg kg^–1 QW)+MK-2206 (135 mg QW), N=8
[9] = Dalotuzumab (10 mg kg^–1 QW)+MK-2206 (150 mg QW), N=10
[10] = Dalotuzumab (10 mg kg^–1 QW)+MK-2206 (200 mg QW), N=3
[11] = Dalotuzumab (7.5 mg kg^–1 QW)+MK-0752 (1800 mg QW), N=4
[12] = Dalotuzumab (10 mg kg^–1 QW)+MK-0752 (1800 mg QW), N=11
[13] = Dalotuzumab (10 mg kg^–1 QW)+ridaforolimus (20 mg QD × 5), N=2
[14] = phase I clinical trial of single-agent dalotuzumab, ref Atzori et al, 2011

Molecule: O=C(O)CC[C@H]1CC[C@@](c2cc(F)ccc2F)(S(=O)(=O)c2ccc(Cl)cc2)CC1 [MK-0752]
- Plasma MK-0752, Median [1, 6]: 8.06 μmol l^–1
- Plasma MK-0752, Range [1, 6]: 1.49–11.6 μmol l^–1
- Plasma MK-0752, Median ([1]; cycle 1 day 8, Dalotuzumab (10 mg kg^–1 QW)+MK-0752 (1800 mg QW), N=11): 1.63 μmol l^–1
- plasma trough levels, patients receiving 7.5 mg kg^–1 vs 10 mg kg^–1 dalotuzumab ([1]; weekly dosing with 1800 mg MK-0752): comparable
- main toxicities (patients; ref Krop et al, 2012): fatigue, nausea, and diarrhoea

Molecule: NC1(c2ccc(-c3nc4ccn5c(=O)[nH]nc5c4cc3-c3ccccc3)cc2)CCC1 [MK-2206]
- dose proportional increase of Ctrough levels ([2]; MK-2206 90, 135, 150, and 200 mg QW): not discernible
- Plasma MK-2206, Median [2, 7]: 12.9 nmol l^–1
- Plasma MK-2206, Range [2, 7]: 10.3–20.4 nmol l^–1
- Plasma MK-2206, Median [2, 8]: 29.1 nmol l^–1
- Plasma MK-2206, Range [2, 8]: 0.687–41.1 nmol l^–1
- Plasma MK-2206, Median [2, 9]: 9.08 nmol l^–1
- Plasma MK-2206, Range [2, 9]: 0.736–26.7 nmol l^–1
- Plasma MK-2206, Median [2, 10]: 37.6 nmol l^–1
- Plasma MK-2206, Range [2, 10]: 20.3–50.9 nmol l^–1
- half-life [3]: 40 to 100 h
- IC50 (AKT2): 12 nM
- IC50 (AKT3): 65 nM
- main toxicities (patients; ref Biondo et al, 2011, Yap et al): rash, nausea, vomiting, diarrhoea, and hyperglycaemia
- RP2D (patients; single agent, weekly, ref Biondo et al, 2011): 135 to 200 mg

Molecule: CO[C@H]1C[C@@H]2CC[C@@H](C)[C@@](O)(O2)C(=O)C(=O)N2CCCC[C@H]2C(=O)O[C@H]([C@H](C)C[C@@H]2CC[C@@H](OP(C)(C)=O)[C@H](OC)C2)CC(=O)[C@H](C)/C=C(\C)[C@@H](O)[C@@H](OC)C(=O)[C@H](C)C[C@H](C)/C=C/C=C/C=C/1C [Ridaforolimus]
- Whole blood ridaforolimus, Median [4]: 86.7 ng ml^–1
- Whole blood ridaforolimus, Range [4]: 3.12–184 ng ml^–1
- RP2D (patients; IV, 5 days every 2 weeks, ref Mita et al, 2008): 12.5 mg daily
- Main adverse events (patients; single agent phase I trials, ref Mita et al, 2013, Mita et al, 2008): mucositis, fatigue, rash, nausea, diarrhoea, myelosuppression, and dyslipidaemia

Molecule: Dalotuzumab: humanised IgG1 monoclonal antibody that binds IGF-1R
- Serum dalotuzumab, Median [5, 11]: 39.3 μg ml^–1
- Serum dalotuzumab, Range [5, 11]: 16.7–91.7 μg ml^–1
- Serum dalotuzumab, Median [5, 12]: 41.7 μg ml^–1
- Serum dalotuzumab, Range [5, 12]: 5.69–97.9 μg ml^–1
- Serum dalotuzumab, Median [5, 7]: 33.8 μg ml^–1
- Serum dalotuzumab, Range [5, 7]: 29.3–56.6 μg ml^–1
- Serum dalotuzumab, Median [5, 8]: 52.2 μg ml^–1
- Serum dalotuzumab, Range [5, 8]: 45.2–102 μg ml^–1
- Serum dalotuzumab, Median [5, 9]: 63.5 μg ml^–1
- Serum dalotuzumab, Range [5, 9]: 43.7–86.4 μg ml^–1
- Serum dalotuzumab, Median [5, 10]: 52.3 μg ml^–1
- Serum dalotuzumab, Range [5, 10]: 45.4–92.3 μg ml^–1
- Serum dalotuzumab, Median [5, 13]: 49.6 μg ml^–1
- Serum dalotuzumab, Range [5, 13]: 32.5–66.7 μg ml^–1
- Trough concentrations (Ctrough) after the first administration ([5]; dalotuzumab 7.5 and 10 mg kg^–1, generally exceeded the target threshold level): > 25 μg ml^–1
- Maximum tolerated dose (MTD) (patients; [14]): not reached
- most common adverse events (patients; [14]): fatigue, hyperglycaemia, and back pain
- recommended phase II dose (RP2D) (patients; [14]): 10 mg kg^–1 per week
